From ChEMBL document CHEMBL1821681, “Synthesis and biological evaluation of derivatives of 4-deoxypodophyllotoxin as antitumor agents” (Eur J Med Chem, 2011)
pIC50: −log10 of the molar value.

Legend:
A549 [1] = experiment: Cytotoxicity against human A549 cells after 48 hrs by MTT assay; format: functional, cell-based; details: A549, 48 h
Method in brief: (§1)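 Cells kept at 37 °C under 5% CO2, plated and allowed to attach for 24 h, then exposed in quadruplicate wells for 48 h to five saline-dissolved concentrations. IC50 is the mean of three independent experiments.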

HeLa = experiment: Cytotoxicity against human HeLa cells after 48 hrs by MTT assay; format: functional, cell-based; method in brief: as §1
SiHa = experiment: Cytotoxicity against human SiHa cells after 48 hrs by MTT assay; format: functional, cell-based; method in brief: as §1
A549 [2] = experiment: Induction of cell cycle arrest in human A549 cells assessed as accumulation at sub-G1 phase at 0.5 uM after 48 hrs using propidium iodide staining by FACS analysis (reference value: 21.7 %); format: functional
A549 [3] = experiment: Induction of cell cycle arrest in human A549 cells assessed as accumulation at G1 phase at 0.5 uM after 48 hrs using propidium iodide staining by FACS analysis (reference value: 59.9 %); format: functional
A549 [4] = experiment: Induction of cell cycle arrest in human A549 cells assessed as accumulation at S phase at 0.5 uM after 48 hrs using propidium iodide staining by FACS analysis (reference value: 36.7 %); format: functional
A549 [5] = experiment: Induction of cell cycle arrest in human A549 cells assessed as accumulation at sub-G1 phase at 0.1 uM after 48 hrs using propidium iodide staining by FACS analysis (reference value: 21.7 %); format: functional
A549 [6] = experiment: Induction of cell cycle arrest in human A549 cells assessed as accumulation at G1 phase at 0.1 uM after 48 hrs using propidium iodide staining by FACS analysis (reference value: 59.9 %); format: functional
A549 [7] = experiment: Induction of cell cycle arrest in human A549 cells assessed as accumulation at S phase at 0.1 uM after 48 hrs using propidium iodide staining by FACS analysis (reference value: 36.7 %); format: functional
A549 [8] = experiment: Induction of cell cycle arrest in human A549 cells assessed as accumulation at G2/M phase at 0.1 uM after 48 hrs using propidium iodide staining by FACS analysis (reference value: 3.2 %); format: functional

SMILES: COc1cc([C@@H]2c3cc4c(cc3C[C@H]3COC(=O)[C@@H]32)OCO4)cc(OC)c1OC(=O)NCC(=O)N1CCN(C)CC1
- pIC50 (A549 [1]): 5.40
- pIC50 (HeLa): 6.15
- pIC50 (SiHa): 5.30

SMILES: COc1cc([C@@H]2c3cc4c(cc3C[C@H]3COC(=O)[C@@H]32)OCO4)cc(OC)c1OC(=O)NCC(=O)N1CCN(c2ccc(O)cc2)CC1
- pIC50 (A549 [1]): 5.62
- pIC50 (HeLa): 5.15
- pIC50 (SiHa): 5.32

SMILES: COc1cc([C@@H]2c3cc4c(cc3C[C@H]3COC(=O)[C@@H]32)OCO4)cc(OC)c1OC(=O)NCC(=O)N1CCN(C2CCCC2)CC1
- pIC50 (A549 [1]): 5.76
- pIC50 (HeLa): 5.51
- pIC50 (SiHa): 6.87

SMILES: COc1cc([C@@H]2c3cc4c(cc3C[C@H]3COC(=O)[C@@H]32)OCO4)cc(OC)c1OC(=O)N[C@@H](Cc1ccccc1)C(=O)N1CCNCC1
- pIC50 (A549 [1]): 7.10
- pIC50 (HeLa): 6.36
- pIC50 (SiHa): 6.80

SMILES: COc1cc([C@@H]2c3cc4c(cc3C[C@H]3COC(=O)[C@@H]32)OCO4)cc(OC)c1OC(=O)N[C@@H](CCSC)C(=O)N1CCN(c2ccc([N+](=O)[O-])cc2)CC1
- pIC50 (A549 [1]): 6.74
- pIC50 (HeLa): 6.72
- pIC50 (SiHa): 6.80

SMILES: COc1cc([C@@H]2c3cc4c(cc3C[C@H]3COC(=O)[C@@H]32)OCO4)cc(OC)c1OC(=O)N[C@H](CCSC)C(=O)N1CCNCC1
- pIC50 (A549 [1]): 6.68
- pIC50 (HeLa): 6.69
- pIC50 (SiHa): 7.08

SMILES: COc1cc([C@@H]2c3cc4c(cc3C[C@H]3COC(=O)[C@@H]32)OCO4)cc(OC)c1O [4'-DEMETHYLDEOXYPODOPHYLLOTOXIN]
- pIC50 (A549 [1]): 5.43
- pIC50 (HeLa): 5.13
- pIC50 (SiHa): 5.68

SMILES: COc1cc([C@@H]2c3cc4c(cc3C[C@H]3COC(=O)[C@@H]32)OCO4)cc(OC)c1OC [DESOXYPODOPHYLLOTOXIN]
- pIC50 (A549 [1]): 6.33
- pIC50 (HeLa): 4.44
- pIC50 (SiHa): 4.99
- Activity (A549 [2]): 13.1%
- Activity (A549 [3]): 85.5%
- Activity (A549 [4]): 1.4%

SMILES: COc1cc([C@@H]2c3cc4c(cc3[C@@H](O[C@@H]3O[C@@H]5CO[C@@H](C)O[C@H]5[C@H](O)[C@H]3O)[C@H]3COC(=O)[C@H]23)OCO4)cc(OC)c1O [ETOPOSIDE]
- pIC50 (A549 [1]): 4.83
- pIC50 (HeLa): 4.30
- pIC50 (SiHa): 4.51
- Activity (A549 [5]): 4.1%
- Activity (A549 [6]): 26%
- Activity (A549 [7]): 59.4%
- Activity (A549 [8]): 10.5%
